Here are results for 6 compounds from ChEMBL document CHEMBL3392966, “Antiproliferative activity of synthetic fatty acid amides from renewable resources” (Bioorg Med Chem, 2015).

≈ marks a conversion by molar mass, not a printed value.

Data set [1] concerns U-251. The experiment in a line: Antiproliferative activity against human U251 cells after 48 hrs by sulforhodamine B assay. The class given is functional. As to conditions: U-251, 48 h. Summed up:
(§1)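 Tumor cells grown in RPMI 1640 with 5% fetal bovine serum, with penicillin/streptomycin in experimental cultures. Exposed in 96-well plates to samples in DMSO/RPMI at 0.25, 2.5, 25 and 250 µg/mL, 37 °C, 5% CO2, 48 h. Fixed with 50% trichloroacetic acid before (T0) and after treatment, protein stained with sulforhodamine B and read at 540 nm. GI50, TGI and LC50 in µg/mL from dose-response curves by non-linear regression.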
(In general: Sulforhodamine B stains cellular protein and so reports cell mass.)

For data set [2], the system named is Vero. The experiment in a line: Cytotoxicity against african green monkey Vero cells after 48 hrs by sulforhodamine B assay. In kind it is cell-based. As to conditions: chlorocebus sabaeus.
The subject of data set [3] is MCF7. The data set is described as follows: Antiproliferative activity against human MCF7 cells after 48 hrs by sulforhodamine B assay. In kind it is functional. The following applies: MCF7, 48 h. Summed up: as §1
Data set [4] relates to NCI/ADR-RES. The experiment in a line: Antiproliferative activity against human NCI/ADR-RES cells assessed as tumor growth inhibition after 48 hrs by sulforhodamine B assay. The class given is functional. Summed up: as §1
Data set [5] has as its system Vero. The experiment in a line: Cytotoxicity against african green monkey Vero cells assessed as tumor growth inhibition after 48 hrs by sulforhodamine B assay. In kind it is cell-based. As to conditions: chlorocebus sabaeus. Summed up: (§2)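 Non-tumor lines (human HaCaT keratinocytes; Vero) in RPMI 1640 with 5% FBS, with penicillin/streptomycin added to experimental cultures. 48 h exposure at 0.25–250 µg/mL (DMSO/RPMI), 37 °C, 5% CO2. TCA fixation at time zero and at end, sulforhodamine B protein stain, absorbance 540 nm. TGI (total growth inhibition) from non-linear regression of the dose-response curve.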

Data set [6] deals with NCI-H460. The data set is described as follows: Antiproliferative activity against human NCI-H460 cells after 48 hrs by sulforhodamine B assay. The class given is functional. As to conditions: NCI-H460, 48 h. Summed up:
as §1

Data set [7] can be described thus: Antiproliferative activity against human OVCAR3 cells assessed as tumor growth inhibition after 48 hrs by sulforhodamine B assay. In kind it is functional. As to conditions: OVCAR-3, 48 h. Summed up:
as §1

Data set [8] has as its system U-251. The experiment in a line: Antiproliferative activity against human U251 cells assessed as tumor growth inhibition after 48 hrs by sulforhodamine B assay. The class given is functional. The following applies: U-251, 48 h. Summed up:
as §1

For data set [9], the system named is NCI-H460. The experiment in a line: Antiproliferative activity against human NCI-H460 cells assessed as tumor growth inhibition after 48 hrs by sulforhodamine B assay. In kind it is functional. The following applies: NCI-H460, 48 h. Summed up:
as §1

Data set [10] can be described thus: Antiproliferative activity against human PC3 cells after 48 hrs by sulforhodamine B assay. In kind it is functional. The following applies: PC-3, 48 h. Summed up: as §1
Data set [11] has as its system 786-0. The experiment in a line: Antiproliferative activity against human 786-0 cells after 48 hrs by sulforhodamine B assay. As to conditions: 786-0, 48 h. In kind it is functional. Summed up:
as §1

Data set [12] has as its system U-251. The experiment in a line: Cytotoxicity against human U251 cells. The class given is cell-based.
Data set [13] in a line: Antiproliferative activity against human OVCAR3 cells after 48 hrs by sulforhodamine B assay. In kind it is functional. The following applies: OVCAR-3, 48 h. Summed up: as §1
Data set [14] can be described thus: Antiproliferative activity against human PC3 cells assessed as tumor growth inhibition after 48 hrs by sulforhodamine B assay. In kind it is functional. As to conditions: PC-3, 48 h. Summed up:
as §1

In data set [15] the test system is NCI/ADR-RES. The experiment in a line: Antiproliferative activity against human NCI/ADR-RES cells after 48 hrs by sulforhodamine B assay. The class given is functional. Summed up:
as §1

The subject of data set [16] is 786-0. The data set is described as follows: Antiproliferative activity against human 786-0 cells assessed as tumor growth inhibition after 48 hrs by sulforhodamine B assay. The following applies: 786-0, 48 h. In kind it is functional. Summed up: as §1
In data set [17] the test system is MCF7. The data set is described as follows: Antiproliferative activity against human MCF7 cells assessed as tumor growth inhibition after 48 hrs by sulforhodamine B assay. The class given is functional. As to conditions: MCF7, 48 h. Summed up:
as §1

Data set [18] has as its system HaCaT. The data set is described as follows: Cytotoxicity against human HaCaT cells after 48 hrs by sulforhodamine B assay. The class given is cell-based.
The subject of data set [19] is HaCaT. The data set is described as follows: Cytotoxicity against human HaCaT cells assessed as tumor growth inhibition after 48 hrs by sulforhodamine B assay. In kind it is cell-based. Summed up:
as §2

In the case of `CCCCC/C=C\C/C=C\CCCCCCCC(=O)N1CCCC1`, the GI50 was determined as 4.2 µg/mL (≈ 12.6 µM) in data set [1]; 4.2 µg/mL (≈ 12.6 µM) in [3]; 7 µg/mL (≈ 21 µM) in data set [6]; 4.7 µg/mL (≈ 14.1 µM) in data set [10]; 4.7 µg/mL (≈ 14.1 µM) in [11]; 5.7 µg/mL (≈ 17.1 µM) in data set [13]. The GI50 in data set [15] was found to be 4.7 µg/mL (≈ 14.1 µM). In addition, the figures for the LC50 in data set [2] and in data set [12] were 13.7 µg/mL (≈ 41.1 µM) and 44.4 µg/mL (≈ 133 µM), respectively. Further, the TGI in data set [4] stood at 7.7 µg/mL (≈ 23.1 µM); in data set [5], 45.1 µg/mL (≈ 135 µM); in [7], 33.9 µg/mL (≈ 102 µM); in [8], 12 µg/mL (≈ 36 µM); in data set [9], 36.6 µg/mL (≈ 110 µM); in data set [14], 32.6 µg/mL (≈ 97.7 µM). Moreover, the figures for the TGI in data set [16] and in [17] were 21.9 µg/mL (≈ 65.7 µM) and 27.5 µg/mL (≈ 82.4 µM), respectively.

As to `CCCCCC[C@@H](O)C/C=C\CCCCCCCC(=O)NCCO`, the GI50 was 3.6 µg/mL (≈ 10.5 µM) in data set [1]; 6.5 µg/mL (≈ 19 µM) in data set [3]; 4.1 µg/mL (≈ 12 µM) in data set [6]; 6.3 µg/mL (≈ 18.4 µM) in data set [10]; 6.6 µg/mL (≈ 19.3 µM) in [11]; 4.1 µg/mL (≈ 12 µM) in data set [13]. In data set [15], this compound had a GI50 of 2.8 µg/mL (≈ 8.2 µM). The LC50 in data set [2] was found to be 3.4 µg/mL (≈ 9.96 µM). The TGI came to 5.4 µg/mL (≈ 15.8 µM) in data set [4]; 7.6 µg/mL (≈ 22.3 µM) in data set [5]; 8.8 µg/mL (≈ 25.8 µM) in data set [7]; 6.5 µg/mL (≈ 19 µM) in [8]; 9.8 µg/mL (≈ 28.7 µM) in data set [9]; 23.5 µg/mL (≈ 68.8 µM) in [14]. Moreover, the TGI came out at 20.4 µg/mL (≈ 59.7 µM) in data set [16] and 3.7 µg/mL (≈ 10.8 µM) in data set [17].

For `CCCCCC[C@@H](O)C/C=C\CCCCCCCC(=O)N[C@@H](C)c1ccccc1`, the GI50 in data set [1] came out at 3.6 µg/mL (≈ 8.96 µM); in data set [3], 5.1 µg/mL (≈ 12.7 µM); in data set [6] it was 8.3 µg/mL (≈ 20.7 µM); in [10], 11.7 µg/mL (≈ 29.1 µM); in [11] it was 6.7 µg/mL (≈ 16.7 µM); in data set [13], 11.1 µg/mL (≈ 27.6 µM). This compound yielded a GI50 in data set [15] of 1.9 µg/mL (≈ 4.73 µM). The TGI in data set [4] was greater than 250 µg/mL; in [7] it was greater than 250 µg/mL; in data set [8] it was 13.9 µg/mL (≈ 34.6 µM); in data set [9] it was 132 µg/mL (≈ 329 µM); in [14], 142 µg/mL (≈ 353 µM); in [16] it was 60.1 µg/mL (≈ 150 µM). For the same compound, the TGI in data set [17] came to 84.5 µg/mL (≈ 210 µM). Also, the results for the LC50 in data set [12] and in data set [18] were 63.6 µg/mL (≈ 158 µM) and 9.7 µg/mL (≈ 24.2 µM), respectively.

`COc1cccc2c1C(=O)c1c(O)c3c(c(O)c1C2=O)C[C@@](O)(C(=O)CO)C[C@@H]3O[C@H]1C[C@H](N)[C@H](O)[C@H](C)O1` [DOXORUBICIN]: the TGI in data set [4] amounted to 1.6 µg/mL (≈ 2.94 µM); in data set [5], 4.1 µg/mL (≈ 7.54 µM); in [19], 2.3 µg/mL (≈ 4.23 µM); in data set [7] it was 7.6 µg/mL (≈ 14 µM); in [8], 0.92 µg/mL (≈ 1.69 µM); in [9] it was 4.9 µg/mL (≈ 9.02 µM). In addition, the TGI in data set [14] was 11.7 µg/mL (≈ 21.5 µM); in data set [16] it was greater than 25 µg/mL; in data set [17], 3.3 µg/mL (≈ 6.07 µM).

Consider `CCCCCCCC/C=C\CCCCCCCC(=O)N[C@H](C)c1ccccc1`, for which the GI50 came out at 6.1 µg/mL (≈ 15.8 µM) in data set [1]; 6.1 µg/mL (≈ 15.8 µM) in data set [3]; 36.6 µg/mL (≈ 94.9 µM) in data set [6]; 46.9 µg/mL (≈ 122 µM) in data set [10]; 26.8 µg/mL (≈ 69.5 µM) in [11]; 56.9 µg/mL (≈ 148 µM) in data set [13]. In data set [15], this compound returned a GI50 of 3 µg/mL (≈ 7.78 µM). Further, the LC50 in data set [2] came out at 10.3 µg/mL (≈ 26.7 µM). The TGI in data set [4] is 35.3 µg/mL (≈ 91.5 µM); in [5], 43 µg/mL (≈ 112 µM); in data set [7] it was greater than 250 µg/mL; in [8], 28.3 µg/mL (≈ 73.4 µM); in data set [9], 106 µg/mL (≈ 274 µM); in [14], 162 µg/mL (≈ 419 µM). Further, the values for the TGI in data set [16] and in data set [17] were 84.8 µg/mL (≈ 220 µM) and 40.8 µg/mL (≈ 106 µM), respectively.

As to `CCCCCC[C@@H](O)C/C=C\CCCCCCCC(=O)N1CCCC1`, the GI50 is 1.5 µg/mL (≈ 4.27 µM) in data set [1]; 4.4 µg/mL (≈ 12.5 µM) in data set [3]; 6.9 µg/mL (≈ 19.6 µM) in data set [6]; 6.2 µg/mL (≈ 17.6 µM) in data set [10]; 4.1 µg/mL (≈ 11.7 µM) in [11]; 4.3 µg/mL (≈ 12.2 µM) in data set [13]. Further, in [15], halving of growth (GI50) required 4 µg/mL (≈ 11.4 µM). In data set [2], this compound showed an LC50 of 4 µg/mL (≈ 11.4 µM). For the same compound, the total growth inhibition concentration (TGI) amounted to 4 µg/mL (≈ 11.4 µM) in data set [4]; 6.8 µg/mL (≈ 19.3 µM) in data set [5]; 4.1 µg/mL (≈ 11.7 µM) in data set [7]; 4.4 µg/mL (≈ 12.5 µM) in data set [8]; 6.2 µg/mL (≈ 17.6 µM) in data set [9]; 4.3 µg/mL (≈ 12.2 µM) in data set [14]. The TGI in [16] came to 6.9 µg/mL (≈ 19.6 µM); in [17], 1.5 µg/mL (≈ 4.27 µM).

As a reminder, the GI50 is the concentration that inhibits growth by half. A word on the LC50: it is the concentration that kills 50% of the test population. What is called TGI is the concentration giving total growth inhibition.
